According to the RNAGym collection of RNA variant scans (doi:10.1126/science.aae0568):
Fewer inactive variants are shown than the library holds.

B1: tRNA (parent)
chain: GUUCCGUUGGCGUAAUGGUAACGCGUCUCCCUCCUAAGGAGAAGACUGCGGGUUCGAGUCCCGUACGGAACG

Variants of: B1
Assay: yeast fitness relative to wild type (ratio to wild type); higher = fitter; tRNA-Arg(CCU), competitive growth, 37 C, YPD
How it was run: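 Variants of the tRNA-Arg(CCU) gene, chemically synthesised with a 3% per-site mutation rate at 69 sites, were placed at the native genomic locus in Saccharomyces cerevisiae. The pooled strains were competed in YPD at 37°C for 24 hours in six parallel replicates. Gene amplicons from the start population and from each end population were read by 100-nucleotide paired-end sequencing. Darwinian fitness relative to wild type came from changes in genotype frequencies; genotypes needed ≥ 100 starting reads, and estimates < 0.5 were set to 0.5.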

| Variant | yeast fitness |
| --- | --- |
| GUUCCGUUGACGUAAUGGUAUCGCGUCUCCCUCCUAAGGAGAAGACUGCGGGAUCGAGUCCCGUAUGGAACG [G10A A21U U53A C66U] | ≤ 0.5 |
| GUUCCGUUGACGUAAUGGUCACGCGUGUCCCUCCUAAGGGGAAGACUGCGGGUUCGAGUCCCGUACGGAACG [G10A A20C C27G A40G] | ≤ 0.5 |
| GUUCCGUUGACGUAAUGGUUACGCGUCUCCCUCCUAAGGAGAAGACUGCGGGUUCGAGUCCCGUACGGACCG [G10A A20U A70C] | 0.579 |
| GUUCCGUUGACGUAAUGGUAACGCGUCUCCCUCCUAAGGAGACGACUGCGGGUUCGAGUCCCGUGCGGAACG [G10A A43C A65G] | 0.589 |
| GUUCCGUUGACGUAAUGGUACCGAGUCUCCCUCCUAAGGAGAAGACUGCGGGUUCGAGUCCCGUCCGGAACG [G10A A21C C24A A65C] | 0.521 |
| GUUCCGUUGACGUAAUGGUUACGCGUCUCCCUCCCAAGGAGAAGACUCCGGGUUCGAGUACCGUACGGCACG [G10A A20U U35C G48C C60A A69C] | ≤ 0.5 |
| GUUCCGUUGACGUAAUGGUAACGCGUCUCCCUCCUAUGGAGAAGACUGCGGGUUCGAGUCGCGUAGGGAACG [G10A A37U C61G C66G] | 0.623 |
| GUUCCGUUGACGUAAUGGUCACGCGUCUCCCUCCUAAAGAAAAGACUGCGGGUUCGAGUCCCGUACGGAACG [G10A A20C G38A G41A] | ≤ 0.5 |
| GUUCCGUUGACGUAAUGGUAUCGCGUCUCCAUCCUAAGCAGAAGACUGCGGGUUCGAGUCCGGUACGAAACG [G10A A21U C31A G39C C62G G68A] | ≤ 0.5 |
| GUUCCGUUGACGUAAUGGUAACGCGUCUCCCUCCUAAGGAGGAGACUGCGGGUUCGAGUCCCGUACGGACCG [G10A A42G A70C] | ≤ 0.5 |
| GUUCCGUUGACGUAAUGGUUACGCGUUUCCCUCCCAAGGAGAAGACUCCGGGUUCGAGUACCGUACGGAACG [G10A A20U C27U U35C G48C C60A] | ≤ 0.5 |
| GUUCCGUUGACGUAAUGGUAACGCGUCUCCCUCCUCAGGAGAAGACUGCGGGUUCGAGUCCCGUACGGAUCG [G10A A36C A70U] | ≤ 0.5 |
| GUUCCGUUGACGUAAUGGUAACGCGUCUCCCUCCUAAGGAGGAGACUGCCGGUUCGAGUCCCGUACGGAACG [G10A A42G G50C] | ≤ 0.5 |
| GUUCCGUUGACGUAAUGGUCACGUGUCUCCCUCCUAAGGAGAAGACUGCGGGUUCGGGUCUCGUACGGAACG [G10A A20C C24U A57G C61U] | ≤ 0.5 |
| GUUCCGUUGACGUAAUGGUACCGAGUCUCCCUCCUAAGGAGAAGACUGCGGGUUCGAGUCCCGUCCGGCACG [G10A A21C C24A A65C A69C] | ≤ 0.5 |
| GUUCCGUUGACGUAAUGGUAACGCGUCUCCCUCCUAUGGAGAAGGGUGCGGGUUAGAGUCCCGUACGGAACG [G10A A37U A45G C46G C55A] | ≤ 0.5 |
| GUUCCGUUGACGUAAUGGUACCGAGUCUCCCUCCUAAGGAGAAGACUGCGGGUUCGAGUCCCGUACGGAACG [G10A A21C C24A] | ≤ 0.5 |
| GUUCCGUUGACGUAAUGGUAACGCGUCUCCCUCCUACGGAGAAGACUGCGGGUUCGCGUCCCGUACGGAACG [G10A A37C A57C] | ≤ 0.5 |
| GUUCCGUUGACGUAAUGGUAGCGCGUCCCCCUCCUAAGGAGAAGACUGCGGGUUCGAGUCCCGUACGGAACG [G10A A21G U28C] | ≤ 0.5 |

| Variant | yeast fitness |
| --- | --- |
| GUUCCGUUGACGUAAUGGUAACGCGUCUCCCUCCUAGGGAGAAGACUGGGGGUUCGAGUCCCGUACGGAACG [G10A A37G C49G] | ≤ 0.5 |
| GUUCCGUUGACGUAAUGGUGACACGUCUCCCUCCUAGGGCGAAGACUGCGGGUUCGAGUCCCGUAUGGAACG [G10A A20G G23A A37G A40C C66U] | ≤ 0.5 |
| GUUCCGUUGACGUAAUGGUCACGCGUCUGCCUCCUAAGGAGAAGACUGCGGGUUCGAGUCCCGUACGGAACG [G10A A20C C29G] | 0.597 |
| GUUCCGUUGACGUAAUGGUUACGCGUCUCCCUCCUAAGGAGGAGACUGCGGGUUCGAGUUCCGAAAGAGACG [G10A A20U A42G C60U U64A C66A G68A A69G] | ≤ 0.5 |
| GUUCCGUUGACGUAAUGGUAACGCGUCUCCCUCCUAAGGAGCCGACUGCGGGUUCGAGUCCCGUACGGAACG [G10A A42C A43C] | 0.612 |
| GUUCCGUUGACGUAAUGGUAUCGCGUCUCCCUCCUAAGGAGGAGACUGCGGGUUCGAGUCCCGUACGGAACG [G10A A21U A42G] | ≤ 0.5 |
| GUUCCGUUGACGUAAUGGUAGUGCGUCUCCCUCCUAAGGAGAAGACUGCGGGUUCGAGUCCCGUACGGAACG [G10A A21G C22U] | 0.606 |
| GUUCCGUUGACGUAAUGGUUACGCGUCUCCCUCCCAAGGAGAAGACUCCGGGUUCGAGUCCCGUACGGAACG [G10A A20U U35C G48C] | 0.723 |
| GUUCCGUUGACGUAAUGGUAGCGCGUCUACCUCCUAAGGAGAAGACUGCGGGUUCGAGUCCCGUACGGAACG [G10A A21G C29A] | 0.519 |
| GUUCCGUUGACGUAAUGGUAACGCGUCUCCCUCCUAAGGGGAAGACUGCGGGUUCGAGUCCCGUACGGAACG [G10A A40G] | 0.79 |
| GUUCCGUUGACGUAAUGGUAACGCGUCUCCCUCCUAAGGUGAAGACUGCGGGUUCGAGUCCCGUACGGAACG [G10A A40U] | 0.683 |
| GUUCCGUUGACGUAAUGGUAACGCGUCUCCCUCCUUAGGAGAGGACUGCGGGUUCGAGUCCCGUAAGGAACG [G10A A36U A43G C66A] | ≤ 0.5 |
| GUUCCGUUGACGUAAUGGUAACGCGUCUCCCUCCUAUGGAGAAGACUGCGGGUUCGAGUCCCGUACCGAACG [G10A A37U G67C] | 0.587 |
| GUUCCGUUGACGUAAUGGUAGCGCGUCUCUCUCCUAAGGAGAAGACUGCCGGUUCGAGUCCCGUACGGAACG [G10A A21G C30U G50C] | 0.752 |
| GUUCCGUUGACGUAAUGGUAACGCGUCUCCCUCCUUAAGAGAAGACUGCGGGUUCGAGUCCCGUCCGGAACG [G10A A36U G38A A65C] | ≤ 0.5 |
| GUUCCGUUGACGUAAUGGUGACGCGCCUCCCUCCUAAGAAGAAGACUGCGGGUUCGAGUCCCGUACGGAACG [G10A A20G U26C G39A] | ≤ 0.5 |
| GUUCCGUUGACGUAAUGGUAACGCGUCUCCCUCCUGAGGAGAAGACUGCGGGUUCGAGUGCCGUACGGAACG [G10A A36G C60G] | ≤ 0.5 |
| GUUCCGUUGACGUAAUGGUAUCGCGUCUCCCUCCUAAGGAGAAGACUGCGGGAUCGAGUCCCGUACGGAACG [G10A A21U U53A] | 0.521 |
| GUUCCGUUGACGUAAUGGUAACGCGUCUCCCUCCUGAGGAGAAGACUCCGGGUUCGAGUCCCGUACGGAACG [G10A A36G G48C] | 0.691 |
